Laboratory results: ChEMBL document CHEMBL4732104, “Discovery of bardoxolone derivatives as novel orally active necroptosis inhibitors” (Eur J Med Chem, 2021)
Activity calls are given as the source filed them. The calls are words filed in the database; no cut-off is given here.

Key:
L929 = assay: Anti-necroptotic activity in mouse L929 cells assessed as inhibition of TNFalpha/Z-VAD-fmk (TZ)-induced necroptosis by measuring increase in cell viability measured after 12 hrs by celltiter-glo luminescent cell viability assay; assay type: functional, cell-based
How it was run: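 Mouse L929 fibroblasts pretreated with test agent, then mouse TNF-α (20 ng/mL) plus z-VAD-fmk (20 μM). Incubation stated as 4 h in table footnote and 12 h in figure legend. CellTiter-Glo viability. EC50 ± SD from at least three independent repeats.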

HT-29 = assay: Anti-necroptotic activity in human HT-29 cells assessed as inhibition of TNFalpha/SM-164/Z-VAD-fmk (TSZ)-induced necroptosis by measuring increase in cell viability at 10 uM measured after 12 hrs in presence of RIPK3 inhibitor SZM630 by celltiter-glo luminescent cell viability assay; assay type: functional, cell-based
How it was run: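 HT-29 cells exposed to test agent combined with a second necroptosis inhibitor, then stimulated with TSZ for 12 h to assess synergy. Viability read by CellTiter-Glo luminescence.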

Rattus norvegicus = assay: Neuroprotective activity in middle cerebral artery occlusion-induced Sprague-Dawley rat model of ischemia-reperfusion injury assessed as neurological deficit score at 100 mg/kg (reference value: 3.71 +/- 0.45); assay type: functional
[1] = biological target: T1, Heat shock protein HSP90 (Homo sapiens) (UniProt P07900+P08238); assay: Inhibition of HSP90 in TNFalpha/SM-164/Z-VAD-fmk (TSZ)-induced human HT-29 cells assessed as reduction in EGFR expression at 10 uM by Western blot analysis; assay type: cell-based; conditions: time 0.5-6 hrs
Mus musculus = assay: Protection against TNFalpha-induced C57BL/6J mouse model of systemic inflammatory response syndrome assessed as survival at 20 mg/kg, ig administered via gavage 2 hrs prior to TNFalpha stimulation and measured after 10 to 60 mins relative to control; assay type: functional; conditions: po, time 2-3 hrs
How it was run: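 Female C57BL/6 J mice, 6–8 weeks, fasted overnight, n=11 per group. Compound suspended in 0.5% CMC-Na, by oral gavage 2 h before mTNF-α 250 µg/kg i.v.; z-VAD-fmk 200 µg i.p. 15 min before and 75 µg 1 h after TNF. Survival and body temperature monitored.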

[2] = biological target: T1, Heat shock protein HSP90 (Homo sapiens); assay: Inhibition of HSP90 in TNFalpha/SM-164/Z-VAD-fmk (TSZ)-induced human HT-29 cells assessed as increase in HSP70 expression at 10 uM by Western blot analysis; assay type: cell-based; conditions: time 0.5-6 hrs

With `CC1(C)CC[C@]2(C(=O)n3cnc(-c4cccnc4)c3)CC[C@]3(C)[C@H](C(=O)C=C4[C@@]5(C)C=C(C#N)C(=O)C(C)(C)[C@@H]5CC[C@]43C)[C@@H]2C1` the inhibition (L929) was “Dose-dependent effect”, the EC50 (L929; L929, 12 h) was 860 nM and the inhibition (HT-29) was “Active”. For the same molecule, the Activity (Rattus norvegicus) was 2.72, the inhibition [1] was “Dose-dependent effect” and the survival at 20 mg/kg (Mus musculus) was 100%. The inhibition [2] was “Dose-dependent effect”.
